Experimental findings from ChEMBL document CHEMBL1126093, “Structural features of substituted purine derivatives compatible with depletion of human O6-alkylguanine-DNA alkyltransferase” (J Med Chem, 1992) are described below.

Calls of active or inactive are those of the source. No cut-off for these calls is given here.

The target of test [1] is T1, Methylated-DNA--protein-cysteine methyltransferase (Homo sapiens) (UniProt P16455).
T1 sequence (whole entry): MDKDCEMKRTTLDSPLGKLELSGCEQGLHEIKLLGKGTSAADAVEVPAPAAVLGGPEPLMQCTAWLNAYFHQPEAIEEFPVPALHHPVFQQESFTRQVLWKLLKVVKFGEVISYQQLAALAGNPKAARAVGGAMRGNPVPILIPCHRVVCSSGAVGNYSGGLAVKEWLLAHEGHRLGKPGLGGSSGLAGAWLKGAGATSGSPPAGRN
Description: Inhibitory activity against alkyl transferase in HT-29 cells. It counts as cell-based. A digest of the protocol: (§1)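 HT29 cells plated at 5 × 10⁶ per T75 flask and grown 3 days. Medium then replaced with medium holding increasing derivative concentrations (range 0.05–400 μM where soluble) for 4 h. Cells rinsed with PBS, harvested, frozen at -80 °C, then extracted. AGT activity assayed by O⁶-[³H]methylguanine loss from [³H]methylated DNA. 50% inactivation dose taken from plots; at least duplicates.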

The target in test [2] is T1, Methylated-DNA--protein-cysteine methyltransferase (Homo sapiens). Description: In vitro inhibition of human alkyl transferase in HT-29 cell-free extracts. In outline: (§2)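 HT29 crude cell extract incubated 30 min with derivative (0–400 μM, from 100 mM DMSO stocks) in 50 mM Tris-HCl pH 7.5, 0.1 mM EDTA, 5 mM DTT. Remaining AGT activity measured as loss of O⁶-[³H]methylguanine from [³H]methylnitrosourea-methylated calf thymus DNA. Dose for 50% inactivation read from %-activity-remaining vs dose plots; at least duplicates averaged.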

For test [3] the target is unchanged. The test can be described thus: Inhibitory activity against alkyl transferase in HT-29 cell-free extracts; inactive. A digest of the protocol: as §2
Test [4] shares this target. Description: The compound was tested for its inhibitory activity against alkyl transferase in HT-29 cells; inactive. Format: cell-based. A digest of the protocol: as §1

For `CCOC(=O)Cn1cnc2c(OCc3ccccc3)nc(N)nc21`, the ED50 turned out to be 3 µM in test [1] and 30 µM in test [2].
The like results for `NC(=O)Cn1cnc2c(OCc3ccccc3)nc(N)nc21` were, in that order, 7.5 µM and 47 µM.
In the case of `Cc1ccc(COc2nc(N)nc3c2ncn3C2O[C@H](CO)[C@@H](O)[C@H]2O)cc1` (some centres undefined), the results for the ED50 in test [1] and in test [2] were 3 µM and 9 µM, respectively.
With `Nc1nc(O)c2c(ncn2Cc2ccccc2)n1`, the ED50 entry in test [3] is “inactive”.
Take `Nc1nc(OCc2ccccc2)c2ncn([C@H]3C[C@H](O)[C@@H](CO)O3)c2n1`: the ED50 in test [1] was 0.5 µM; in test [2] it was 2 µM.
Take `C=CCOc1nc(N)nc2nc[nH]c12`: the ED50 in test [1] was found to be 4 µM; in test [2], 20 µM.
As for `NC(=O)Cn1cnc2nc(N)nc(OCc3ccccc3)c21`, the ED50 result in test [3] is “inactive”.
Consider `Nc1nc(OCc2ccc(Cl)cc2)c2ncn(C3O[C@H](CO)[C@@H](O)[C@H]3O)c2n1` (some centres undefined), for which the figures for the ED50 in test [1] and in test [2] were 5 µM and 10 µM, respectively.
Regarding `CCOC(=O)Cn1cnc2nc(N)nc(OCc3ccccc3)c21`, the ED50 result in test [3] was “inactive”.
For `COc1nc(N)nc2nc[nH]c12`, the ED50 in test [1] amounted to 120 µM; in test [2] it was 350 µM.
The like results for `Nc1nc(OCc2ccc(F)cc2)c2[nH]cnc2n1` were, in that order, 0.05 µM and 0.2 µM.
In the case of `Nc1nc(OCc2ccccc2)c2ncn(C3O[C@H](CO)[C@@H](O)[C@H]3O)c2n1` (some centres undefined), the ED50 came out at 2 µM in test [1] and 11 µM in test [2].
For the molecule `c1ccc(COc2[nH]cnc3ncnc2-3)cc1`, the values for the ED50 in test [1] and in test [2] were 36 µM and 85 µM, respectively.
As to `Cc1ccc(CSc2[nH]c(N)nc3ncnc2-3)cc1`, in test [3], the ED50 entry was “inactive”.
For the molecule `CCC(O)Cn1cnc2c(OCc3ccccc3)nc(N)nc21` (centres undefined), the ED50 in test [1] is 2 µM; in test [2] it was 13 µM.
For `Nc1nc(OCc2ccccc2)c2c(ncn2CC(=O)O)n1`, in test [4], the ED50 entry was “inactive”.
On to `Cc1ccc(COc2nc(N)nc3nc[nH]c23)cc1`, for which the results for the ED50 in test [1] and in test [2] were 0.08 µM and 0.2 µM, respectively.
As to `Nc1nc(SCc2ccccc2)c2[nH]cnc2n1`, the ED50 entry in test [3] is “inactive”.
For the molecule `Nc1nc(OCc2ccc(Cl)cc2)c2[nH]cnc2n1`, the ED50 in test [1] is 0.08 µM; in test [2], 0.2 µM.
The like results for `N#CCn1cnc2c(OCc3ccccc3)nc(N)nc21` were, in that order, 0.8 µM and 13 µM.
On to `CCC(O)Cn1cnc2nc(N)nc(OCc3ccccc3)c21` (centres undefined), for which the ED50 entry in test [3] was “inactive”.
Same read-out and setting: as for `Nc1nc(SCc2ccc([N+](=O)[O-])cc2)c2ncn([C@@H]3O[C@H](CO)[C@@H](O)[C@H]3O)c2n1`, the entry is “inactive”.
In test [2], `Nc1nc(OCc2ccccc2)c2ncn(CC(=O)O)c2n1` yielded an ED50 of 157 µM. Further, in test [4], the ED50 entry is “inactive”.
As for `N#CCn1cnc2nc(N)nc(OCc3ccccc3)c21`, the ED50 entry in test [3] was “inactive”.
